What was measured:
[1] = Semaglutide plasma pharmacokinetics after a single dose of oral semaglutide; assay type: in vivo, human
Summary of the method: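 Same crossover, dosing and fasting. Plasma was drawn predose and 0.5–24 h and analysed by LC-MS/MS (LLOQ 0.73 nmol/L). Trapezoidal AUC0-24h was used; log-transformed mixed models (volume, period fixed; subject random) allowed left-censoring. For correlation, log PK was modelled against log time to complete tablet erosion, assessed by gamma scintigraphy of ¹¹¹In-labelled tablets. 2^β gave the fold change per doubling. All-below-LLOQ profiles were imputed from 0.5×LLOQ.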

[2] = SNAC plasma pharmacokinetics after a single dose of oral semaglutide; assay type: in vivo, human; conditions: for Median tmax,SNAC: plasma, LC-MS/MS
Summary of the method: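 Two-period randomized crossover in 26 fasting healthy men. Each received one 10 mg tablet (coformulated with 300 mg absorption enhancer), upright, between 8 and 11 am, with 50 or 240 mL water. Fasting continued ≥4 h, with 200 mL water at 2 h. Plasma was drawn predose and 10 min–6 h and assayed by protein precipitation LC-MS/MS. Trapezoidal AUC0-6h used actual times. AUC and Cmax were log-transformed; mixed model had volume and period fixed, subject random.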

[3] = linear mixed model, log-transformed
[4] = single oral semaglutide tablet with 300 mg SNAC, fasting healthy men

Row | 2^β, estimated fold change in AUC0-24h,semaglutide if time to CTE is doubled [1, 3] | 2^β, estimated fold change in Cmax,semaglutide if time to CTE is doubled [1, 3] | 2^β, estimated fold change in tmax,semaglutide if time to CTE is doubled [1, 3] | AUC0-24h,semaglutide, higher with 50 versus 240 mL water ([1]; single 10 mg oral semaglutide) | Cmax,semaglutide, higher with 50 versus 240 mL water ([1]; single 10 mg oral semaglutide) | Median tmax,SNAC ([2]; 50 mL water) | Median tmax,SNAC ([2]; 240 mL water) | AUC0-6h,SNAC, lower with 50 versus 240 mL water [2, 4] | Cmax,SNAC, lower with 50 versus 240 mL water [2, 4] | Structure (SMILES)
1 | approximately 2 | approximately 2 | ~1.5 | approximately 70% | approximately 70% | – | – | – | – | CC[C@H](C)[C@H](NC(=O)[C@H](Cc1ccccc1)NC(=O)[C@H](CCC(=O)O)NC(=O)[C@H](CCCCNC(=O)COCCOCCNC(=O)COCCOCCNC(=O)CC[C@H](NC(=O)CCCCCCCCCCCCCCCCC(=O)O)C(=O)O)NC(=O)[C@H](C)NC(=O)[C@H](C)NC(=O)[C@H](CCC(N)=O)NC(=O)CNC(=O)[C@H](CCC(=O)O)NC(=O)[C@H](CC(C)C)NC(=O)[C@H](Cc1ccc(O)cc1)NC(=O)[C@H](CO)NC(=O)[C@H](CO)NC(=O)[C@@H](NC(=O)[C@H](CC(=O)O)NC(=O)[C@H](CO)NC(=O)[C@@H](NC(=O)[C@H](Cc1ccccc1)NC(=O)[C@@H](NC(=O)CNC(=O)[C@H](CCC(=O)O)NC(=O)C(C)(C)NC(=O)[C@@H](N)Cc1cnc[nH]1)[C@@H](C)O)[C@@H](C)O)C(C)C)C(=O)N[C@@H](C)C(=O)N[C@@H](Cc1c[nH]c2ccccc12)C(=O)N[C@@H](CC(C)C)C(=O)N[C@H](C(=O)N[C@@H](CCCNC(=N)N)C(=O)NCC(=O)N[C@@H](CCCNC(=N)N)C(=O)NCC(=O)O)C(C)C [semaglutide]
2 | – | – | – | – | – | 18 min | 18 min | 19% | 38% | O=C([O-])CCCCCCCNC(=O)c1ccccc1O.[Na+] [SNAC, sodium N‐(8‐[2‐hydroxybenzoyl]amino) caprylate]

Reference: PMC8251533 (Clinical Pharmacology in Drug Development, 2021)
